Source: ChEMBL document CHEMBL5653631, “A Potent and Selective ULK1 Inhibitor Suppresses Autophagy and Sensitizes Cancer Cells to Nutrient Stress” (iScience, 2018)
Each block holds one molecule with its values, some of them ahead of it.

What was measured:
[1] = target: Platelet-derived growth factor receptor alpha (Homo sapiens) (UniProt P16234); experiment: Inhibition of human recombinant PDGFRa at 500 nM related to control ULK1
[2] = target: Cyclin-dependent kinase 6 (Homo sapiens) (UniProt Q00534); experiment: Inhibition of human recombinant CDK6 at 500 nM in presence of ATP by radiometric assay relative to control
[3] = target: T1, TGF-beta receptor type-1 (Homo sapiens) (UniProt P36897); experiment: Inhibition of human recombinant TGFbR1 at 500 nM related to control ULK1
T1 sequence (whole entry): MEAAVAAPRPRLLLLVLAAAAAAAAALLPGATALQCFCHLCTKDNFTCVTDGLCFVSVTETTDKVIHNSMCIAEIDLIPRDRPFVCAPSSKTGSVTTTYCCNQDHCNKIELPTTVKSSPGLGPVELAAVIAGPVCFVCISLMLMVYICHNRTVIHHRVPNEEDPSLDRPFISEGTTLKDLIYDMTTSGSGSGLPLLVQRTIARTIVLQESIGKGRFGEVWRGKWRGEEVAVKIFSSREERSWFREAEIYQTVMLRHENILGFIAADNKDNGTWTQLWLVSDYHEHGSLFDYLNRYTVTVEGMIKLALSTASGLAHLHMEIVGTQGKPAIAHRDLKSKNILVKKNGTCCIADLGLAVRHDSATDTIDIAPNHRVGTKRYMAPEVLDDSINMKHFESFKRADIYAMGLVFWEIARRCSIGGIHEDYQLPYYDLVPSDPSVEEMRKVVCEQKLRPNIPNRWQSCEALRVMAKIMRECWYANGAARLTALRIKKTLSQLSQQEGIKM

[4] = target: G protein-coupled receptor kinase 5 (Homo sapiens) (UniProt P34947); experiment: Inhibition of human recombinant GPRK5 at 500 nM in presence of ATP by radiometric assay relative to control
[5] = target: MAP kinase-interacting serine/threonine-protein kinase 2 (Homo sapiens, UniProt Q9HBH9); experiment: Inhibition of human recombinant MNK2 at 15 nM in presence of ATP by radiometric assay relative to control
[6] = target: Serine/threonine-protein kinase SIK3 (Homo sapiens) (UniProt Q9Y2K2); experiment: Inhibition of human recombinant QSK at 15 nM related to control ULK1
[7] = target: PAS domain-containing serine/threonine-protein kinase (Homo sapiens) (UniProt Q96RG2); experiment: Inhibition of human recombinant PASK at 15 nM in presence of ATP by radiometric assay relative to control
[8] = target: Serine/threonine-protein kinase WNK3 (Homo sapiens) (UniProt Q9BYP7); experiment: Inhibition of human recombinant Wnk3 at 15 nM in presence of ATP by radiometric assay relative to control
[9] = target: Ephrin type-A receptor 5 (Homo sapiens) (UniProt P54756); experiment: Inhibition of human recombinant EphA5 at 40 nM in presence of ATP by radiometric assay relative to control
[10] = target: T2, Serine/threonine-protein kinase Nek9 (Homo sapiens) (UniProt Q8TD19); experiment: Inhibition of human recombinant NEK9 at 40 nM in presence of ATP by radiometric assay relative to control
T2 sequence (whole entry): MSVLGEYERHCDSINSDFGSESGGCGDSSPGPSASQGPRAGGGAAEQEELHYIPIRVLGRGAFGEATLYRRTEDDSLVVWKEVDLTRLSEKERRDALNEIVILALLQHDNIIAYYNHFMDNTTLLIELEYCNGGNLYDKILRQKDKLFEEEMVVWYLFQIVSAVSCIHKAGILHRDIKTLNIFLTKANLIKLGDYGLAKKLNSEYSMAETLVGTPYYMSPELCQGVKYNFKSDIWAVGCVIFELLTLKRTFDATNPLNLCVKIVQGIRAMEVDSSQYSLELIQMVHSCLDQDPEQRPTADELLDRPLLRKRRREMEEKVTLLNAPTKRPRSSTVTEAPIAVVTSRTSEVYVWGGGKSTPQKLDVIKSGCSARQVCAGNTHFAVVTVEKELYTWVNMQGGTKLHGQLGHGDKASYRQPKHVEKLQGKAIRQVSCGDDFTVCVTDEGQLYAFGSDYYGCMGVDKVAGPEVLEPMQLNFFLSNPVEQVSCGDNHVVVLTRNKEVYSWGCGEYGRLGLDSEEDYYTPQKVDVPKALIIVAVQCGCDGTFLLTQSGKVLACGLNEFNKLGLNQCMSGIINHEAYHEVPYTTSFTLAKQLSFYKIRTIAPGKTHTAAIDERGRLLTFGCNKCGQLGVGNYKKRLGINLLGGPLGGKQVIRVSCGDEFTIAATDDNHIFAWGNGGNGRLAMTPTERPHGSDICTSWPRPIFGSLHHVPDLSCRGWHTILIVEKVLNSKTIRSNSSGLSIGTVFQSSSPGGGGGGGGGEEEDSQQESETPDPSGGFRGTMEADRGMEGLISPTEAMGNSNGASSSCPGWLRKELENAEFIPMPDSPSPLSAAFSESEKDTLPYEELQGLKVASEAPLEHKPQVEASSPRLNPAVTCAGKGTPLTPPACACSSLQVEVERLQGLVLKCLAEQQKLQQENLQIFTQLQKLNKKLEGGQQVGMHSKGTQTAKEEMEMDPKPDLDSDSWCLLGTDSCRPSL

[11] = target: Calcium/calmodulin-dependent protein kinase type 1 (Homo sapiens) (UniProt Q14012); experiment: Inhibition of human recombinant CaMK1a at 40 nM in presence of ATP by radiometric assay relative to control
[12] = target: Receptor-interacting serine/threonine-protein kinase 2 (Homo sapiens) (UniProt O43353); experiment: Inhibition of human recombinant RIPK2 at 40 nM in presence of ATP by radiometric assay relative to control
[13] = target: Serine/threonine-protein kinase SBK1 (Homo sapiens) (UniProt Q52WX2); experiment: Inhibition of human recombinant SBK1 at 40 nM related to control ULK1
[14] = target: RAC-beta serine/threonine-protein kinase (Homo sapiens) (UniProt P31751); experiment: Inhibition of human recombinant AKT2 at 40 nM related to control ULK1
Outline: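 Radiometric activity assays in a panel of 327 human recombinant kinases, each run in duplicate at one inhibitor concentration. Activity remaining is expressed as percent of vehicle control, and percent inhibition is calculated as 100% minus percent activity remaining.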

Sequence of Calcium/calmodulin-dependent protein kinase type 1 (Homo sapiens) (Q14012 whole entry, looked up): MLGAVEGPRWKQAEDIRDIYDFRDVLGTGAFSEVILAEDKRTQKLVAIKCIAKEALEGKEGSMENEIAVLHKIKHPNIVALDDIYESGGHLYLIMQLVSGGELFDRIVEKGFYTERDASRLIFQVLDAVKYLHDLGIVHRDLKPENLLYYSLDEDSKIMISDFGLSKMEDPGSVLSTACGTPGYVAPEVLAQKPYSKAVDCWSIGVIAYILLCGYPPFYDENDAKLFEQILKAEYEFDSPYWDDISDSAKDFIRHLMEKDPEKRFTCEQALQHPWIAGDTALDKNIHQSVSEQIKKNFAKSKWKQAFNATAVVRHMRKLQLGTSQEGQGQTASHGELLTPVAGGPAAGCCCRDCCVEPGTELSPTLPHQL
Sequence of Platelet-derived growth factor receptor alpha (Homo sapiens) (P16234 whole entry): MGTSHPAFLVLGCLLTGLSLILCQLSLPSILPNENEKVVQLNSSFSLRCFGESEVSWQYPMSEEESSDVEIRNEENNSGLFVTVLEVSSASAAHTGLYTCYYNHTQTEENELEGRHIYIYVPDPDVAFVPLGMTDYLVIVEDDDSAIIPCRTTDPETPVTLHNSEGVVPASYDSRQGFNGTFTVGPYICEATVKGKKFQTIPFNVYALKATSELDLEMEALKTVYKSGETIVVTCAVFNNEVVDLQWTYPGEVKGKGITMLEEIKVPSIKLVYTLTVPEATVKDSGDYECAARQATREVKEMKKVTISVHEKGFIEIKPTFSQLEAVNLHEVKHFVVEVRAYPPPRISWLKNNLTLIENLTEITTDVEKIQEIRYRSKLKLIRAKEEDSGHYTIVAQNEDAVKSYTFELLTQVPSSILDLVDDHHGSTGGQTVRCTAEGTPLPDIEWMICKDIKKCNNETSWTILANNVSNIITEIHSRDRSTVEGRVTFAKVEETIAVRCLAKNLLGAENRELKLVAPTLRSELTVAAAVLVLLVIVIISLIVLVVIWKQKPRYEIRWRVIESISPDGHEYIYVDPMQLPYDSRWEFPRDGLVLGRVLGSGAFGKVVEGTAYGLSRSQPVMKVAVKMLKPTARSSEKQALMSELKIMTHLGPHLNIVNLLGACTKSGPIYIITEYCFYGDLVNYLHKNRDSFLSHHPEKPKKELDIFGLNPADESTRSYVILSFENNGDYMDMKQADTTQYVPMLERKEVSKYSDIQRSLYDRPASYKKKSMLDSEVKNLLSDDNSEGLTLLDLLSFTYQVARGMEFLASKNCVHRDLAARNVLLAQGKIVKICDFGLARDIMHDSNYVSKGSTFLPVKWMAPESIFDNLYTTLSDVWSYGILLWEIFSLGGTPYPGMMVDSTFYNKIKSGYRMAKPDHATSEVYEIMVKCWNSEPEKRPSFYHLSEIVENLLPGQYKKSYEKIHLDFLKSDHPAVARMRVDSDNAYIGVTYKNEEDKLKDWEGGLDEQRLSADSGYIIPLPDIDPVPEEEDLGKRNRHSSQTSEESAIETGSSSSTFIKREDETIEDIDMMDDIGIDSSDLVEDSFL
Sequence of Serine/threonine-protein kinase WNK3 (Homo sapiens) (Q9BYP7 whole entry): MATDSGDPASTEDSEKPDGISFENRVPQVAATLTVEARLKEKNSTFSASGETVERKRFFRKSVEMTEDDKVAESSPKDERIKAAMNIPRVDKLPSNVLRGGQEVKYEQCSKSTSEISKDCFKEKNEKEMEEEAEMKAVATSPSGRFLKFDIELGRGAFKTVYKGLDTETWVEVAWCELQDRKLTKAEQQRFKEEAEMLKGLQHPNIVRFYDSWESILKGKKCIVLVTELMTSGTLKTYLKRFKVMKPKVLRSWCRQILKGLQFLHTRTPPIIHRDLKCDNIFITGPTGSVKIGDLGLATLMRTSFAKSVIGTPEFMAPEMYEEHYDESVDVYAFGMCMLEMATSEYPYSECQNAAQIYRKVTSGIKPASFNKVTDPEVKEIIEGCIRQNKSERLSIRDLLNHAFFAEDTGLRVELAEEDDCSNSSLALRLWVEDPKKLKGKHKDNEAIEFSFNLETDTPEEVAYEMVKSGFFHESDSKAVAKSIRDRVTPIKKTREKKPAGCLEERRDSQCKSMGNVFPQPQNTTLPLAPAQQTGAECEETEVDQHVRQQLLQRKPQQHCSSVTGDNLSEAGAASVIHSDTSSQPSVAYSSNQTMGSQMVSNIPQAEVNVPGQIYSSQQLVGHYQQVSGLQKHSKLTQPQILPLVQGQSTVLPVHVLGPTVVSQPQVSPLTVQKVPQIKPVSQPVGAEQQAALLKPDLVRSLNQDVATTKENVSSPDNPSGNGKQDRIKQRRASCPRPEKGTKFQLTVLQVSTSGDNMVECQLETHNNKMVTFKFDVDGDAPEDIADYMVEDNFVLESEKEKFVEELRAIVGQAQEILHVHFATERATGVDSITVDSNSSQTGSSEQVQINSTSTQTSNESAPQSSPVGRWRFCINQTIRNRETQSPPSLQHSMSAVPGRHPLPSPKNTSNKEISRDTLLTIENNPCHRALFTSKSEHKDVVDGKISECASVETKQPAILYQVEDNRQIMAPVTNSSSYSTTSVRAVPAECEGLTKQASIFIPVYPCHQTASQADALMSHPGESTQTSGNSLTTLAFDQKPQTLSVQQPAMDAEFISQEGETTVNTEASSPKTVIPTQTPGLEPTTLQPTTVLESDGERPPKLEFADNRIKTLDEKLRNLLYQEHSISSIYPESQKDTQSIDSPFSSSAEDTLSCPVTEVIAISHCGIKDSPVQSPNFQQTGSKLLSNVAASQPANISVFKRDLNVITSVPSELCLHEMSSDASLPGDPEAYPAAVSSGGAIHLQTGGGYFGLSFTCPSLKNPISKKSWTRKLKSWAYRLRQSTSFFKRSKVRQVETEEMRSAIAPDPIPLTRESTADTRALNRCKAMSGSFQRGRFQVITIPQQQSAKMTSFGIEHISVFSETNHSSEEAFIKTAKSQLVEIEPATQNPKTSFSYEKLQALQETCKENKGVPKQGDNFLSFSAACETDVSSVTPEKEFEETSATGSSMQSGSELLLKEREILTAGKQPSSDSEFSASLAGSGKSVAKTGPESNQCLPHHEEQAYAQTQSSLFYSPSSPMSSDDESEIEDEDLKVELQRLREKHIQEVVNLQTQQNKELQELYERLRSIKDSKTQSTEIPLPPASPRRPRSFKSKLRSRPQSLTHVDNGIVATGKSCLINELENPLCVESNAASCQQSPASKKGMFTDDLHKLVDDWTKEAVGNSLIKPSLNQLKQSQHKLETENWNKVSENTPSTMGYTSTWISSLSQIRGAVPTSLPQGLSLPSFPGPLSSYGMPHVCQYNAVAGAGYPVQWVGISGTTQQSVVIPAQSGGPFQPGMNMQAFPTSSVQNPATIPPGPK
Sequence of RAC-beta serine/threonine-protein kinase (Homo sapiens) (P31751 whole entry): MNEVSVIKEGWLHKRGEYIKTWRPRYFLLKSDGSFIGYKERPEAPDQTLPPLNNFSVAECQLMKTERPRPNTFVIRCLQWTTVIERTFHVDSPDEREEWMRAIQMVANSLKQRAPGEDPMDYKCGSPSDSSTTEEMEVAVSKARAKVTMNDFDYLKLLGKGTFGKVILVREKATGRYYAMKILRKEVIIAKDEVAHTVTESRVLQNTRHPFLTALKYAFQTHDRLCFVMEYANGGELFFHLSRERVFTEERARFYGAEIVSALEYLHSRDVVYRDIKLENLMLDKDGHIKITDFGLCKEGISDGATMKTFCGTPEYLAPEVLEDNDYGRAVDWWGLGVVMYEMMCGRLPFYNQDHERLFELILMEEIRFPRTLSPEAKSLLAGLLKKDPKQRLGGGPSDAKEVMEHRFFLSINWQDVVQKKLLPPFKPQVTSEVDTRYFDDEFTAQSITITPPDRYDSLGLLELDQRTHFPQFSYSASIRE
Sequence of Receptor-interacting serine/threonine-protein kinase 2 (Homo sapiens) (O43353 whole entry): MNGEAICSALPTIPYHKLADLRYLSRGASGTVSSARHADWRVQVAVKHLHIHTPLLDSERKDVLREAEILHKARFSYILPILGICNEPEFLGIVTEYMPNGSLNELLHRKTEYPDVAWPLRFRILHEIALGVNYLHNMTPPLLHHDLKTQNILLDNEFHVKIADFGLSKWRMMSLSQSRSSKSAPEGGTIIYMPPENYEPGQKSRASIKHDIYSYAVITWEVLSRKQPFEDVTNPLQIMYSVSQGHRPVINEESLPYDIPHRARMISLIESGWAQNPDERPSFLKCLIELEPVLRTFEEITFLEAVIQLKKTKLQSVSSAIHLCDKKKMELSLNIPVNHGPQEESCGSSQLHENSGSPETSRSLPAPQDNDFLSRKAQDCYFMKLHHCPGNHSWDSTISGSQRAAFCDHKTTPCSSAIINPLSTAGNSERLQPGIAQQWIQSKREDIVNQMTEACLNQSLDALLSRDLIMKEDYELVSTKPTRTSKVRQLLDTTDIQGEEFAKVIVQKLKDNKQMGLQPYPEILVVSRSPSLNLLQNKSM
Sequence of Cyclin-dependent kinase 6 (Homo sapiens) (Q00534 whole entry): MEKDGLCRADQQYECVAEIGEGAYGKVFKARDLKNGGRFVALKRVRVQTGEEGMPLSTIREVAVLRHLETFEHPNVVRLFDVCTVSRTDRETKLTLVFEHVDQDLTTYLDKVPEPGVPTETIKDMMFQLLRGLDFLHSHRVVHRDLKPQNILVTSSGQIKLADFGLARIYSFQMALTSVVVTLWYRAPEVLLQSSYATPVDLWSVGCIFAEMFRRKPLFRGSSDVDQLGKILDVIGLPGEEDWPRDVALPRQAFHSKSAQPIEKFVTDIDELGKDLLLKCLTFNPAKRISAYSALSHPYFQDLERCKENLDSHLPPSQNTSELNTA
Sequence of Serine/threonine-protein kinase SBK1 (Homo sapiens) (Q52WX2 whole entry): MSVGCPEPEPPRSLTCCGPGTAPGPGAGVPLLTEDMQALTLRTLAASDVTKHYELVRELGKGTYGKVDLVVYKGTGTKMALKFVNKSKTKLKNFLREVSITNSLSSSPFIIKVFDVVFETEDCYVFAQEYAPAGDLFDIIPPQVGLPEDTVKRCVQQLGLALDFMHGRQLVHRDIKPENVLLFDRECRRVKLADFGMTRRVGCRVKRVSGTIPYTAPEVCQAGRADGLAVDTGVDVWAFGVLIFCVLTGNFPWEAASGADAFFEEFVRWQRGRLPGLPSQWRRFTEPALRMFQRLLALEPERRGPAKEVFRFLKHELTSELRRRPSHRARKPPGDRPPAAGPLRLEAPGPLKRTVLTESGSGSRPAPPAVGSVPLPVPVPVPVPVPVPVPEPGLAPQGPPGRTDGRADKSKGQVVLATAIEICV

fold change (FC) [1]: 0
inhibition [2]: 0%
fold change (FC) [3]: 0
inhibition [4]: 1%
SMILES: CNC(=O)c1ccccc1Oc1nc(Nc2cc(OC)c(OC)c(OC)c2)ncc1Br

inhibition [5]: 26%
fold change (FC) [6]: 0.98
inhibition [7]: 0%
inhibition [8]: 0%
SMILES: CC(C)[C@H](NC(=O)c1cc(-c2cnn3cc(-c4ccc(OCCN5CCCCC5)cc4)cnc23)cs1)C(F)(F)F

inhibition [9]: 0%
inhibition [11]: 0%
inhibition [12]: 30%
fold change (FC) [13]: 0
fold change (FC) [14]: 0.14
SMILES: O=C(N[C@@H](C1CC1)C(F)(F)F)c1cc(-c2cnn3cc(-c4ccc(F)cc4)cnc23)cs1
inhibition [10]: 5%
